The array DNA melting data of Ke et al. (doi:10.1101/2024.01.08.574731)

Legend:
[1] = folding enthalpy; higher = less favourable; fluorescence melt of hairpins on a sequencing array, two-state fit; details: sodium 0.088 M
In short: (§1)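 Melting temperature and folding enthalpy were obtained by bootstrapped two-state fitting. Fits used Cy3 fluorescence of library hairpins with annealed Cy3 and quencher oligos on a sequenced MiSeq flow cell, imaged in 50 mM Na-HEPES pH 8.0, 25 mM NaCl in 2.5 °C steps up to 60 °C and normalised to pre-quench Cy3 and control constructs. Four replicates were combined by inverse-variance weighting, and fitted temperatures were raised by 9.35 °C to match UV melts.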

[2] = melting temperature; fluorescence melt of hairpins on a sequencing array, two-state fit, raised by 9.35 °C to match UV melts; details: sodium 0.088 M
In short: as §1

Sequence: GCGGATAGCCGC ((((....))))
- folding enthalpy [1]: -26.6 kcal/mol
- Tm [2]: 54.9 °C

Sequence: GTGATGGGAAACCATTAC ((.((((....)))).))
- folding enthalpy [1]: -31.1 kcal/mol
- Tm [2]: 43.5 °C

Sequence: GTCGCCGAAAGGCACGAC ((((((....)))..)))
- folding enthalpy [1]: -15.6 kcal/mol
- Tm [2]: 48.4 °C

Sequence: GGAGCAGAAATGCTCC ((((((....))))))
- folding enthalpy [1]: -36.9 kcal/mol
- Tm [2]: 62.3 °C

Sequence: GTCCAGACGAAAGTCGAC (((..(((....))))))
- folding enthalpy [1]: -11.1 kcal/mol
- Tm [2]: 36.9 °C

Sequence: GATCATATTCATGATC ((((((....))))))
- folding enthalpy [1]: -37.3 kcal/mol
- Tm [2]: 47.8 °C

Sequence: GTGCGAGGAAACTCGCGC (.(((((....))))).)
- folding enthalpy [1]: -18.2 kcal/mol
- Tm [2]: 66.2 °C

Sequence: GATCTAACTTTAGATC ((((((....))))))
- folding enthalpy [1]: -29.9 kcal/mol
- Tm [2]: 43.2 °C

Sequence: GCGCGAGCGAAAGCTCGC (((..(((....))))))
- folding enthalpy [1]: -6.17 kcal/mol
- Tm [2]: 69.1 °C

Sequence: GACAGCGGAAACGCTATC ((.((((....)))).))
- folding enthalpy [1]: -14 kcal/mol
- Tm [2]: 36.7 °C

Sequence: GCCGGGCGAAAGCCACGC ((..(((....)))..))
- folding enthalpy [1]: -12.7 kcal/mol
- Tm [2]: 50 °C

Sequence: TGGAGGAAACTCCA (((((....)))))
- folding enthalpy [1]: -17.4 kcal/mol
- Tm [2]: 46 °C

Sequence: GGTGGCCGAAAGGCAACC (((.(((....))).)))
- folding enthalpy [1]: -28.1 kcal/mol
- Tm [2]: 66.5 °C

Sequence: GCGATATATCGC ((((....))))
- folding enthalpy [1]: -25.9 kcal/mol
- Tm [2]: 55.6 °C

Sequence: GCCACCGAAAGGTCGGC ((((((....))).)))
- folding enthalpy [1]: -29.9 kcal/mol
- Tm [2]: 59 °C

Sequence: GCGGAGTTCCGC ((((....))))
- folding enthalpy [1]: -23.4 kcal/mol
- Tm [2]: 59.6 °C

Sequence: GGTGGCGAAAGCCTAACC ((((((....)))..)))
- folding enthalpy [1]: -16.5 kcal/mol
- Tm [2]: 43.7 °C

Sequence: GCCCTCGAAAGAGGCGGC ((((((....)))..)))
- folding enthalpy [1]: -19.1 kcal/mol
- Tm [2]: 56 °C

Sequence: GACCCGCGAAAGCGGTC (((.(((....))))))
- folding enthalpy [1]: -10 kcal/mol
- Tm [2]: 52.1 °C

Sequence: GCGGTGCGAAAGCAAAGC ((..(((....)))..))
- folding enthalpy [1]: -32.1 kcal/mol
- Tm [2]: 63.3 °C

Sequence: GTGCTTGGAAACGAGCAC (((((.(....).)))))
- folding enthalpy [1]: -40.1 kcal/mol
- Tm [2]: 55.5 °C

Sequence: GCTGCGCGAAAGCACGGC ((.(.((....)).).))
- folding enthalpy [1]: -26.6 kcal/mol
- Tm [2]: 59.1 °C

Sequence: GTTCAACGAAAGTTTAAC (((.(((....))).)))
- folding enthalpy [1]: -22.9 kcal/mol
- Tm [2]: 35.2 °C

Sequence: GCAGCAGGAAACTACTGC ((((.((....)).))))
- folding enthalpy [1]: -30.5 kcal/mol
- Tm [2]: 45.5 °C

Sequence: GCCGACGAAAGTCTCGGC ((((((....)))..)))
- folding enthalpy [1]: -37.1 kcal/mol
- Tm [2]: 52 °C

Sequence: GTGCCCGAAAGGGCGCAC ((((((....)))..)))
- folding enthalpy [1]: -8.85 kcal/mol
- Tm [2]: 64.8 °C

Sequence: GGGCGTGGAAACATGCCC ((((.((....)).))))
- folding enthalpy [1]: -42.9 kcal/mol
- Tm [2]: 63.1 °C

Sequence: GCCCGCCGAAAGGCAGGC (((.(((....))).)))
- folding enthalpy [1]: -20.8 kcal/mol
- Tm [2]: 69 °C

Sequence: GATCCGCATCGGATC ((((((...))))))
- folding enthalpy [1]: -38.3 kcal/mol
- Tm [2]: 56.5 °C

Sequence: GTCAGGGGAAACTCTGGC (.(((.(....).))).)
- folding enthalpy [1]: -24.5 kcal/mol
- Tm [2]: 36.4 °C

Sequence: GCTCGCGGAAACGTGAGC ((((.((....)).))))
- folding enthalpy [1]: -37.6 kcal/mol
- Tm [2]: 64.9 °C

Sequence: GAGGTCGGAAACAACCTC (((((.(....).)))))
- folding enthalpy [1]: -28.8 kcal/mol
- Tm [2]: 41.2 °C

Sequence: GGACACGAAAGTGTCTCC ((((((....)))..)))
- folding enthalpy [1]: -9.39 kcal/mol
- Tm [2]: 53.8 °C

Sequence: GTCGCCGAAAGGCTAGAC ((((((....)))..)))
- folding enthalpy [1]: -16.8 kcal/mol
- Tm [2]: 47.1 °C

Sequence: GATCTCCCGGAGATC ((((((...))))))
- folding enthalpy [1]: -37.4 kcal/mol
- Tm [2]: 53.8 °C

Sequence: GAACAACGAAAGTTTTTC (((.(((....))).)))
- folding enthalpy [1]: -17.8 kcal/mol
- Tm [2]: 31.6 °C

Sequence: GATCCGCCATCGGATC ((((((....))))))
- folding enthalpy [1]: -37 kcal/mol
- Tm [2]: 57.4 °C

Sequence: GTTCTCGAAAGAGTAAC ((((((....))).)))
- folding enthalpy [1]: -18.5 kcal/mol
- Tm [2]: 34.9 °C
